Assay results from ChEMBL document CHEMBL1275589, “Molecular epidemiology, sequence types, and plasmid analyses of KPC-producing Klebsiella pneumoniae strains in Israel” (2010).
In brackets after ≈: the same amount, converted by molar mass.

Experiments:
Klebsiella pneumoniae [1] = experiment: Antimicrobial activity against carbapenem-resistant KPC-2 producing Klebsiella pneumoniae 469 ST 277 expressing beta-lactamase SHV-27, CTX-M-15 and OXA-4 by agar dilution method; format: functional
Klebsiella pneumoniae [2] = experiment: Antimicrobial activity against KPC-3 producing Klebsiella pneumoniae 549 ST 327 expressing beta-lactamase TEM-1 and CTX-M-2 by agar dilution method; format: functional
Klebsiella pneumoniae [3] = experiment: Antimicrobial activity against KPC-3 producing Klebsiella pneumoniae 549 transformant by agar dilution method; format: functional
Klebsiella pneumoniae [4] = experiment: Antimicrobial activity against carbapenem-resistant KPC-2 producing Klebsiella pneumoniae 525 transformant by agar dilution method; format: functional
Klebsiella pneumoniae [5] = experiment: Antimicrobial activity against carbapenem-resistant KPC-2 producing Klebsiella pneumoniae 531 transformant by agar dilution method; format: functional
Klebsiella pneumoniae [6] = experiment: Antimicrobial activity against KPC-3 producing Klebsiella pneumoniae 557 ST 258 expressing beta-lactamase TEM-1 by agar dilution method
Klebsiella pneumoniae [7] = experiment: Antimicrobial activity against carbapenem-resistant KPC-2 producing Klebsiella pneumoniae 526 ST 376 expressing beta-lactamase SHV-1 by agar dilution method; format: functional
Klebsiella pneumoniae [8] = experiment: Antimicrobial activity against carbapenem-resistant KPC-2 producing Klebsiella pneumoniae 588 transformant by agar dilution method; format: functional
Klebsiella pneumoniae [9] = experiment: Antimicrobial activity against carbapenem-resistant KPC-2 producing Klebsiella pneumoniae 525 ST 376 expressing beta-lactamase SHV-1 by agar dilution method; format: functional
Klebsiella pneumoniae [10] = experiment: Antimicrobial activity against carbapenem-resistant KPC-2 producing Klebsiella pneumoniae 588 ST 340 expressing beta-lactamase TEM-1 and SHV-11 by agar dilution method; format: functional
Klebsiella pneumoniae [11] = experiment: Antimicrobial activity against carbapenem-resistant KPC-2 producing Klebsiella pneumoniae 523 ST 340 expressing beta-lactamase TEM-1, SHV-11 and OXA-2 by agar dilution method; format: functional
Klebsiella pneumoniae [12] = experiment: Antimicrobial activity against carbapenem-resistant KPC-2 producing Klebsiella pneumoniae 523 transformant by agar dilution method; format: functional
Klebsiella pneumoniae [13] = experiment: Antimicrobial activity against KPC-3 producing Klebsiella pneumoniae 557 transformant by agar dilution method; format: functional
Klebsiella pneumoniae [14] = experiment: Antimicrobial activity against carbapenem-resistant KPC-2 producing Klebsiella pneumoniae 365 transformant by agar dilution method; format: functional
Klebsiella pneumoniae [15] = experiment: Antimicrobial activity against carbapenem-resistant KPC-2 producing Klebsiella pneumoniae 475 transformant by agar dilution method; format: functional
Klebsiella pneumoniae [16] = experiment: Antimicrobial activity against carbapenem-resistant KPC-2 producing Klebsiella pneumoniae 469 transformant by agar dilution method; format: functional
Escherichia coli = experiment: Antimicrobial activity against Escherichia coli Genehogs by agar dilution method; format: functional
Outline: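 Carbapenem MICs by agar dilution, interpreted per CLSI. FDA Enterobacteriaceae breakpoints applied: susceptible ≤2 μg/ml, intermediate 4 μg/ml, resistant ≥8 μg/ml. Transformants were made in recipient E. coli GeneHogs with purified plasmid DNA.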

Klebsiella pneumoniae [17] = experiment: Antimicrobial activity against carbapenem-resistant KPC-2 producing Klebsiella pneumoniae 531 ST 376 expressing beta-lactamase SHV-1 by agar dilution method; format: functional
Klebsiella pneumoniae [18] = experiment: Antimicrobial activity against carbapenem-resistant KPC-2 producing Klebsiella pneumoniae 365 ST 376 expressing beta-lactamase SHV-1, CTX-M-15 and OXA-4 by agar dilution method
Klebsiella pneumoniae [19] = experiment: Antimicrobial activity against carbapenem-resistant KPC-2 producing Klebsiella pneumoniae 475 ST 277 expressing beta-lactamase SHV-27, CTX-M-15 and OXA-4 by agar dilution method; format: functional
Klebsiella pneumoniae [20] = experiment: Antimicrobial activity against carbapenem-resistant KPC-2 producing Klebsiella pneumoniae 526 transformant by agar dilution method; format: functional

Compound	MIC (Klebsiella pneumoniae [1]) [µg/mL]	MIC (Klebsiella pneumoniae [2]) [µg/mL]	MIC (Klebsiella pneumoniae [3]) [µg/mL]	MIC (Klebsiella pneumoniae [4]) [µg/mL]	MIC (Klebsiella pneumoniae [5]) [µg/mL]	MIC (Klebsiella pneumoniae [6]) [µg/mL]	MIC (Klebsiella pneumoniae [7]) [µg/mL]	MIC (Klebsiella pneumoniae [8]) [µg/mL]	MIC (Klebsiella pneumoniae [9]) [µg/mL]	MIC (Klebsiella pneumoniae [10]) [µg/mL]	MIC (Klebsiella pneumoniae [11]) [µg/mL]	MIC (Klebsiella pneumoniae [12]) [µg/mL]	MIC (Klebsiella pneumoniae [13]) [µg/mL]	MIC (Klebsiella pneumoniae [15]) [µg/mL]	MIC (Klebsiella pneumoniae [16]) [µg/mL]	MIC (Escherichia coli) [µg/mL]	MIC (Klebsiella pneumoniae [17]) [µg/mL]	MIC (Klebsiella pneumoniae [18]) [µg/mL]	MIC (Klebsiella pneumoniae [19]) [µg/mL]	MIC (Klebsiella pneumoniae [20]) [µg/mL]	further results
C[C@@H](O)[C@H]1C(=O)N2C(C(=O)O)=C(S[C@@H]3CN[C@H](C(=O)Nc4cccc(C(=O)O)c4)C3)[C@H](C)[C@H]12	64 (≈ 135 µM)	32 (≈ 67.3 µM)	4 (≈ 8.41 µM)	4 (≈ 8.41 µM)	2 (≈ 4.21 µM)	256 (≈ 538 µM)	64 (≈ 135 µM)	8 (≈ 16.8 µM)	128 (≈ 269 µM)	128 (≈ 269 µM)	64 (≈ 135 µM)	8 (≈ 16.8 µM)	4 (≈ 8.41 µM)	8 (≈ 16.8 µM)	4 (≈ 8.41 µM)	0.012 (≈ 0.0252 µM)	128 (≈ 269 µM)	64 (≈ 135 µM)	128 (≈ 269 µM)	8 (≈ 16.8 µM)	MIC (Klebsiella pneumoniae [14]): 8 µg/mL (≈ 16.8 µM)
NCC[C@H](O)C(=O)N[C@@H]1C[C@H](N)[C@@H](O[C@H]2O[C@H](CN)[C@@H](O)[C@H](O)[C@H]2O)[C@H](O)[C@H]1O[C@H]1O[C@H](CO)[C@@H](O)[C@H](N)[C@H]1O [AMIKACIN]	4 (≈ 6.83 µM)	< 2		16 (≈ 27.3 µM)	16 (≈ 27.3 µM)	32 (≈ 54.6 µM)	4 (≈ 6.83 µM)	32 (≈ 54.6 µM)	8 (≈ 13.7 µM)	32 (≈ 54.6 µM)	16 (≈ 27.3 µM)	> 64	< 2	8 (≈ 13.7 µM)	16 (≈ 27.3 µM)	< 2	8 (≈ 13.7 µM)	4 (≈ 6.83 µM)	< 2	8 (≈ 13.7 µM)	MIC (Klebsiella pneumoniae [14]): < 2 µg/mL
C[C@H]1[C@H](NC(=O)/C(=N\OC(C)(C)C(=O)O)c2csc(N)n2)C(=O)N1S(=O)(=O)O [AZTREONAM]	> 64	> 64	> 64	> 64	64 (≈ 147 µM)	> 64	> 64	> 64	> 64	> 64	> 64	> 64	> 64	32 (≈ 73.5 µM)	32 (≈ 73.5 µM)	< 1	> 64	> 64	> 64	> 64	MIC (Klebsiella pneumoniae [14]): > 64 µg/mL
CC(C)(O/N=C(\C(=O)N[C@@H]1C(=O)N2C(C(=O)[O-])=C(C[n+]3ccccc3)CS[C@H]12)c1csc(N)n1)C(=O)O [CEFTAZIDIME]	> 64	16 (≈ 29.3 µM)	> 64	16 (≈ 29.3 µM)	16 (≈ 29.3 µM)	> 64	> 64	16 (≈ 29.3 µM)	> 64	16 (≈ 29.3 µM)	16 (≈ 29.3 µM)	16 (≈ 29.3 µM)	> 64	16 (≈ 29.3 µM)	> 64	< 1	> 64	> 64	16 (≈ 29.3 µM)	16 (≈ 29.3 µM)	MIC (Klebsiella pneumoniae [14]): 16 µg/mL (≈ 29.3 µM)
CO/N=C(\C(=O)N[C@@H]1C(=O)N2C(C(=O)O)=C(CSc3nc(=O)c(O)nn3C)CS[C@H]12)c1csc(N)n1 [CEFTRIAXONE]	> 64	> 64	32 (≈ 57.7 µM)	8 (≈ 14.4 µM)	16 (≈ 28.9 µM)	> 64	> 64	32 (≈ 57.7 µM)	> 64	> 64	16 (≈ 28.9 µM)	32 (≈ 57.7 µM)	32 (≈ 57.7 µM)	32 (≈ 57.7 µM)	> 64	< 1	> 64	> 64	16 (≈ 28.9 µM)	32 (≈ 57.7 µM)	
